According to ChEMBL document CHEMBL3271984, “Antifungal activity of 4-substituted crotonic acid esters” (1976):
Converted amounts (≈) assume the structure as drawn. The source made the active and inactive calls. The calls are words filed in the database; no cut-off is given here.

Legend:
Format in all cases: functional
Aspergillus niger [1] = experiment: Antifungal activity against Aspergillus niger ATCC 1004 assessed as growth inhibition at pH 5.6 incubated for 5 days in absence of 10% beef serum; conditions: for MIC: ATCC 1004, 120 h, read-out: MIC100
Outline: (§1)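 Agar dilution in Sabouraud dextrose agar at pH 5.6 or 7.0, with or without 10% beef serum. C. albicans and M. mucedo were incubated 20 h at 37°; A. niger and T. mentagrophytes 5 days at 28°. The value is the minimal µg/ml giving 100% inhibition. Steps were 1 µg/ml up to 10, 2 up to 20, then 10 up to 100 µg/ml maximum.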

Mucor mucedo [2] = experiment: Antifungal activity against Mucor mucedo ATCC 7941 assessed as growth inhibition at pH 5.6 incubated for 20 hrs in absence of 10% beef serum; conditions: for MIC: ATCC 7941, 20 h, read-out: MIC100; outline: as §1
Aspergillus niger [3] = experiment: Antifungal activity against Aspergillus niger ATCC 1004 assessed as growth inhibition at pH 7 incubated for 5 days in presence of 10% beef serum; conditions: for MIC: ATCC 1004, 120 h, read-out: MIC100; outline: as §1
Aspergillus niger [4] = experiment: Antifungal activity against Aspergillus niger ATCC 1004 assessed as growth inhibition at pH 5.6 incubated for 5 days in presence of 10% beef serum; conditions: for MIC: ATCC 1004, 120 h, read-out: MIC100; outline: as §1
Aspergillus niger [5] = experiment: Antifungal activity against Aspergillus niger ATCC 1004 assessed as growth inhibition at pH 7 incubated for 5 days in absence of 10% beef serum; conditions: for MIC: ATCC 1004, 120 h, read-out: MIC100; outline: as §1
Mucor mucedo [6] = experiment: Antifungal activity against Mucor mucedo ATCC 7941 assessed as growth inhibition at pH 5.6 incubated for 20 hrs in presence of 10% beef serum; conditions: for MIC: ATCC 7941, 20 h, read-out: MIC100; outline: as §1
Candida albicans [7] = experiment: Antifungal activity against Candida albicans ATCC 10231 assessed as growth inhibition at pH 7 incubated for 20 hrs in presence of 10% beef serum; conditions: for MIC: ATCC 10231, 20 h, read-out: MIC100; outline: as §1
Mucor mucedo [8] = experiment: Antifungal activity against Mucor mucedo ATCC 7941 assessed as growth inhibition at pH 7 incubated for 20 hrs in presence of 10% beef serum; conditions: for MIC: ATCC 7941, 20 h, read-out: MIC100; outline: as §1
[9] = test system: Trichophyton mentagrophytes; experiment: Antifungal activity against Trichophyton mentagrophytes ATCC 9129 assessed as growth inhibition at pH 7 incubated for 5 days in absence of 10% beef serum; conditions: for MIC: ATCC 9129, 120 h, read-out: MIC100; outline: as §1
[10] = test system: Trichophyton mentagrophytes; experiment: Antifungal activity against Trichophyton mentagrophytes ATCC 9129 assessed as growth inhibition at pH 5.6 incubated for 5 days in absence of 10% beef serum; conditions: for MIC: ATCC 9129, 120 h, read-out: MIC100; outline: as §1
[11] = test system: Trichophyton mentagrophytes; experiment: Antifungal activity against Trichophyton mentagrophytes ATCC 9129 assessed as growth inhibition at pH 7 incubated for 5 days in presence of 10% beef serum; conditions: for MIC: ATCC 9129, 120 h, read-out: MIC100; outline: as §1
Candida albicans [12] = experiment: Antifungal activity against Candida albicans ATCC 10231 assessed as growth inhibition at pH 7 incubated for 20 hrs in absence of 10% beef serum; conditions: for MIC: ATCC 10231, 20 h, read-out: MIC100; outline: as §1
Candida albicans [13] = experiment: Antifungal activity against Candida albicans ATCC 10231 assessed as growth inhibition at pH 5.6 incubated for 20 hrs in presence of 10% beef serum; conditions: for MIC: ATCC 10231, 20 h, read-out: MIC100; outline: as §1
Candida albicans [14] = experiment: Antifungal activity against Candida albicans ATCC 10231 assessed as growth inhibition at pH 5.6 incubated for 20 hrs in absence of 10% beef serum; conditions: for MIC: ATCC 10231, 20 h, read-out: MIC100; outline: as §1
Mucor mucedo [15] = experiment: Antifungal activity against Mucor mucedo ATCC 7941 assessed as growth inhibition at pH 7 incubated for 20 hrs in absence of 10% beef serum; conditions: for MIC: ATCC 7941, 20 h, read-out: MIC100; outline: as §1
[16] = test system: Trichophyton mentagrophytes; experiment: Antifungal activity against Trichophyton mentagrophytes ATCC 9129 assessed as growth inhibition at pH 5.6 incubated for 5 days in presence of 10% beef serum; conditions: for MIC: ATCC 9129, 120 h, read-out: MIC100; outline: as §1

SMILES | MIC (Aspergillus niger [1]) | MIC (Mucor mucedo [2]) | MIC (Aspergillus niger [3]) | MIC (Aspergillus niger [4]) | MIC (Aspergillus niger [5]) | MIC (Mucor mucedo [6]) | MIC (Candida albicans [7]) | MIC (Mucor mucedo [8]) | MIC [9] | MIC [10] | MIC [11] | MIC (Candida albicans [12]) | MIC (Candida albicans [13]) | MIC (Candida albicans [14]) | MIC (Mucor mucedo [15]) | MIC [16] | also measured
COC(=O)/C=C/CF |  |  |  |  |  |  |  |  |  |  |  |  |  |  |  |  | MIC100 (Aspergillus niger [1]): inactive; MIC100 (Mucor mucedo [2]): inactive; MIC100 (Aspergillus niger [3]): inactive; MIC100 (Aspergillus niger [4]): inactive; MIC100 (Aspergillus niger [5]): inactive; MIC100 (Mucor mucedo [6]): inactive; MIC100 (Candida albicans [7]): inactive; MIC100 (Mucor mucedo [8]): inactive; MIC100 [9]: inactive; MIC100 [10]: inactive; MIC100 [11]: inactive; MIC100 (Candida albicans [12]): inactive; MIC100 (Candida albicans [13]): inactive; MIC100 (Candida albicans [14]): inactive; MIC100 (Mucor mucedo [15]): inactive; MIC100 [16]: inactive
COC/C=C/C(=O)OC |  |  |  |  |  |  |  |  |  |  |  |  |  |  |  |  | MIC100 (Mucor mucedo [2]): inactive; MIC100 [10]: inactive
CCOC(=O)/C=C/CI | 40 µg/mL (≈ 167 µM) | < 1 µg/mL | 40 µg/mL | 50 µg/mL | 40 µg/mL (≈ 167 µM) | 4 µg/mL | 18 µg/mL | 5 µg/mL | 2 µg/mL (≈ 8.33 µM) | < 1 µg/mL | 4 µg/mL | 10 µg/mL (≈ 41.7 µM) | 18 µg/mL | 8 µg/mL (≈ 33.3 µM) | 3 µg/mL (≈ 12.5 µM) | 2 µg/mL | 
C[C@@H]1[C@H](O)[C@@H](C)/C=C/C=C/C=C/C=C/C=C/C=C/C=C/[C@H](O[C@@H]2O[C@H](C)[C@@H](O)[C@H](N)[C@@H]2O)C[C@@H]2O[C@](O)(C[C@@H](O)C[C@@H](O)[C@H](O)CC[C@@H](O)C[C@@H](O)CC(=O)O[C@H]1C)C[C@H](O)[C@H]2C(=O)O [AMPHOTERICIN B] | < 1 µg/mL | < 1 µg/mL | < 1 µg/mL | < 1 µg/mL | < 1 µg/mL | < 1 µg/mL | < 1 µg/mL | < 1 µg/mL | < 1 µg/mL | < 1 µg/mL | < 1 µg/mL | < 1 µg/mL | < 1 µg/mL | < 1 µg/mL | < 1 µg/mL | < 1 µg/mL | 
CCCOC(=O)/C=C/CI | 30 µg/mL (≈ 118 µM) | 2 µg/mL (≈ 7.87 µM) | 60 µg/mL | 60 µg/mL | 30 µg/mL (≈ 118 µM) | 5 µg/mL | 20 µg/mL | 6 µg/mL | 2 µg/mL (≈ 7.87 µM) | < 1 µg/mL | 7 µg/mL | 12 µg/mL (≈ 47.2 µM) | 16 µg/mL | 10 µg/mL (≈ 39.4 µM) | 3 µg/mL (≈ 11.8 µM) | 3 µg/mL | 
CCCCOC(=O)/C=C/CI | 30 µg/mL (≈ 112 µM) | 2 µg/mL (≈ 7.46 µM) | 70 µg/mL | 70 µg/mL | 20 µg/mL (≈ 74.6 µM) | 5 µg/mL | 30 µg/mL | 7 µg/mL | < 1 µg/mL | < 1 µg/mL | 7 µg/mL | 12 µg/mL (≈ 44.8 µM) | 20 µg/mL | 10 µg/mL (≈ 37.3 µM) | 4 µg/mL (≈ 14.9 µM) | 3 µg/mL | 
CCCCCOC(=O)/C=C/CI | 40 µg/mL (≈ 142 µM) | 4 µg/mL (≈ 14.2 µM) |  |  | 30 µg/mL (≈ 106 µM) | 9 µg/mL | 50 µg/mL | 12 µg/mL | 2 µg/mL (≈ 7.09 µM) | < 1 µg/mL | 10 µg/mL | 12 µg/mL (≈ 42.5 µM) | 40 µg/mL | 5 µg/mL (≈ 17.7 µM) | 3 µg/mL (≈ 10.6 µM) | 4 µg/mL | MIC100 (Aspergillus niger [3]): inactive; MIC100 (Aspergillus niger [4]): inactive
CC1/C=C/C=C/C=C/C=C/C=C/C=C/C=C/C(OC2O[C@H](C)[C@@H](O)[C@H](N)[C@@H]2O)CC(O)C(C(=O)O)C(O)CC(=O)CC(O)CC(O)CC(O)CC(=O)CCCC(=O)CC(=O)OC1C(C)CC(C)C(O)CC(=O)c1ccc(N)cc1 (some centres undefined) | 2 µg/mL (≈ 1.8 µM) | < 1 µg/mL | 7 µg/mL | 5 µg/mL | 5 µg/mL (≈ 4.51 µM) | < 1 µg/mL | 2 µg/mL | < 1 µg/mL | 3 µg/mL (≈ 2.7 µM) | < 1 µg/mL | 9 µg/mL | < 1 µg/mL | < 1 µg/mL | < 1 µg/mL | < 1 µg/mL | < 1 µg/mL | 
